Series [1] concerns the target T1, Integrin alpha-4/beta-1 (Homo sapiens, UniProt P05556+P13612). As to the kind of experiment: Inhibition of alpha4beta1 integrin expressed in human CCRF-CEM cells assessed as cell adhesion to fibronectin after 1 hr by fluorimetry analysis. Format: cell-based. The method in brief: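 Calcein-prelabelled CCRF-CEM cells (α4β1-expressing T lymphoblast-like line) were added to plates coated with fibronectin (10 µg/mL). Incubation was 1 h at 37 °C with or without increasing compound doses (1–500 µM). Adherent cells were quantified by fluorescence, and IC50 was derived from the inhibition of adhesion.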

Series [2] concerns CCRF-CEM. As to the kind of experiment: Cytotoxicity against human CCRF-CEM cells at 200 uM after 24 hrs by propidium iodide-based flow cytometry. The class given is cell-based. An outline of the steps:
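CCRF-CEM cells were incubated for 24 h with increasing amounts of compound, up to 200 µM final, then stained with propidium iodide to detect dead cells by fluorescence.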
On the technique in general: In flow cytometry, cells or beads pass a laser one at a time.

Series [3] concerns the target T1, Integrin alpha-4/beta-1. Put plainly: Binding affinity to alpha4beta1 integrin expressed human CCRF-CEM cells at 100 uM after 24 hrs by alexa-conjugated streptavidin-based microscopy. Format: cell-based. The method in brief:
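Fibronectin-coated plates (10 µg/mL). Adherent CCRF-CEM cells were exposed to biotin-conjugated molecules at 100 µM for 24 h and washed extensively. Alexa 568-conjugated streptavidin was then added, and extracellular fluorescence on the cell surface was imaged. Controls were not pre-treated and received only fluorescent streptavidin.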

Series [4] has as its target T1, Integrin alpha-4/beta-1. Put plainly: Induction of adhesion of alpha4beta1 integrin expressing calcein-labelled human CCRF-CEM cells to neutravidin-coated plates at 0.1 to 10 uM pre-incubated for 2 hrs measured after 1 hr by fluorimetry. The class given is cell-based. An outline of the steps:
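Neutravidin-coated plates were pre-treated with biotin-conjugated compound, then calcein-labelled CCRF-CEM cells were added. Adherent cells were quantified by calcein fluorescence. Untreated plates served as control.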

Series [5] addresses T1, Integrin alpha-4/beta-1. Put plainly: Detachment of pre-adhered alpha4beta1 integrin expressed in calcein-labelled human CCRF-CEM cells from fibronectin at 1 to 500 uM after 24 to 48 hrs by MTT assay. The class given is cell-based.
For series [6], the system named is HUVEC. As to the kind of experiment: Inhibition of fibronectin adhesion into HUVEC after 1 hr by fluorimetry analysis. The class given is functional, cell-based. Conditions: Homo sapiens.

Active and inactive are the calls of the source. The rule behind the calls is not given here. A value given as a limit tells only on which side of the number the result lay.

T1 sequence (P05556 whole entry): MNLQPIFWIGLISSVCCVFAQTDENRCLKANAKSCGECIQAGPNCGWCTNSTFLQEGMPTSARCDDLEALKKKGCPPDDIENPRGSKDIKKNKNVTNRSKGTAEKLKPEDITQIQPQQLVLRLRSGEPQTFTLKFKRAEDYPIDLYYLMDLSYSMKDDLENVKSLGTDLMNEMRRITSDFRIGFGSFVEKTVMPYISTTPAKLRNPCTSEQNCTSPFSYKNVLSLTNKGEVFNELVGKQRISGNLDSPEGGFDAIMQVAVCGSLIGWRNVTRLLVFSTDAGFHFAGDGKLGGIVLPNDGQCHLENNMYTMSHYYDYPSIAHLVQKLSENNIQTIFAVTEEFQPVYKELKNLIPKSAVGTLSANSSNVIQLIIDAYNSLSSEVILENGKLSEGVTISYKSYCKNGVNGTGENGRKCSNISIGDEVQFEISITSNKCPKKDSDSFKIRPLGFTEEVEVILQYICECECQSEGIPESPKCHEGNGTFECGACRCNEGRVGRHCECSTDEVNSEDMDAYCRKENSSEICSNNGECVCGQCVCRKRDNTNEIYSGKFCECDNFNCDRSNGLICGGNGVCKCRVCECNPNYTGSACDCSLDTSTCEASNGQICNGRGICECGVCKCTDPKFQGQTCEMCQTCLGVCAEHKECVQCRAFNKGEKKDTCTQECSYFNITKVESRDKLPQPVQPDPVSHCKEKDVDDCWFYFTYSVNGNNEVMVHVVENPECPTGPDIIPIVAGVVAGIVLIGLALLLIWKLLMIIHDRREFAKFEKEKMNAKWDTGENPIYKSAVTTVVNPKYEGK
T1 sequence (P13612 whole entry): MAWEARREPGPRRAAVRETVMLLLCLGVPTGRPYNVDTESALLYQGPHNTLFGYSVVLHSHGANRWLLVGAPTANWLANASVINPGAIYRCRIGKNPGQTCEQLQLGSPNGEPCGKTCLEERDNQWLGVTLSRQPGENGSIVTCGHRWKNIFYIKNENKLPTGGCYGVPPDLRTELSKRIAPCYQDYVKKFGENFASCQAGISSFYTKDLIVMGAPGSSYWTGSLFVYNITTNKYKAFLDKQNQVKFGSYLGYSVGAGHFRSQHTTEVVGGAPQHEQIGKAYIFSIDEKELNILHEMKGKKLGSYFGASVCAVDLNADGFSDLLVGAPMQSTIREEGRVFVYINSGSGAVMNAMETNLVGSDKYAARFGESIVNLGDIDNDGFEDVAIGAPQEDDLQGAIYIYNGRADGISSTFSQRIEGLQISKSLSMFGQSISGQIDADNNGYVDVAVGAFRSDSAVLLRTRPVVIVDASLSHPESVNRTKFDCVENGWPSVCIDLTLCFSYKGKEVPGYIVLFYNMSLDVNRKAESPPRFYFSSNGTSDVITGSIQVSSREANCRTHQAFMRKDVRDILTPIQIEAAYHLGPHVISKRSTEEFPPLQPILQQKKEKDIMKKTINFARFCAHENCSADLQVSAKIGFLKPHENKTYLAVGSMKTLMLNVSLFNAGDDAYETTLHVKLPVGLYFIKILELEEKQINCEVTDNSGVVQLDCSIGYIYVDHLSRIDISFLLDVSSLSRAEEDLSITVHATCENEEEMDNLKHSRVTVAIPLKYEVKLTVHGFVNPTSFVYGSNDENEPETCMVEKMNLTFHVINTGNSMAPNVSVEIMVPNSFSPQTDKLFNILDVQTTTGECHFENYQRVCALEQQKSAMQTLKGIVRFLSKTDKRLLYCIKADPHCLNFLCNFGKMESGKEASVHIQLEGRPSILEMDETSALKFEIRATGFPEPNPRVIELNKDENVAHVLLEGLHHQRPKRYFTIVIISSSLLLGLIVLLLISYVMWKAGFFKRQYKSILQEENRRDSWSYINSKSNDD

For the compound `Cc1cccc(C)c1NC(=O)Nc1ccc(CC(=O)Nc2ccc(OCC(=O)OC(C)(C)C)c(CCC(=O)O)c2)cc1`, the IC50 (usually the concentration at which inhibition is half-maximal) in series [1] was 68.4 µM.

For `Cc1cccc(C)c1NC(=O)Nc1ccc(CC(=O)NCCCCCCCCCCCCNC(=O)CCCC[C@@H]2SC[C@@H]3NC(=O)N[C@@H]32)cc1`, the Activity entry in series [2] is recorded as “Non-toxic”. Further, the result in series [3] and in series [4] was inactive. Moreover, in series [1], the IC50 came out at 97.7 µM.

For the compound `Cc1cccc(C)c1NC(=O)Nc1ccc(CC(=O)Nc2ccc(OCC(=O)O)c(CCC(=O)NCCOCCOCCOCCOCCOCCN)c2)cc1`, the outcome in series [5] was inactive. In series [1], the IC50 came out at 170 µM.

In the case of `Cc1cccc(C)c1NC(=O)Nc1ccc(CC(=O)N[C@@H](CC(C)C)C(=O)N[C@@H](CC(=O)O)C(=O)N[C@H](C(=O)NCCc2ccccc2)C(C)C)cc1`, the inhibition result in series [6] was “inactive”. For the same compound, the IC50 in series [1] was determined as 36.3 µM.

For `Cc1cccc(C)c1NC(=O)Nc1ccc(CC(=O)NCCCCCCCCCCCCN)cc1`, in series [1], the IC50 stood at 151 µM.

In the case of `Cc1cccc(C)c1NC(=O)Nc1ccc(CC(=O)N[C@@H](CC(C)C)C(=O)N[C@@H](CC(=O)O)C(=O)N[C@H](C(=O)NCCCCCCCCCCCCN)C(C)C)cc1`, the inhibition result in series [6] is “inactive”. In series [1], the IC50 came to 2.6 µM.

For the compound `Cc1cccc(C)c1NC(=O)Nc1ccc(CC(=O)Nc2ccc(OCC(=O)O)c(CCC(=O)NCCCCCCCCCCCCNC(=O)CCCC[C@@H]3SC[C@@H]4NC(=O)N[C@@H]43)c2)cc1`, the Activity result in series [2] is recorded as “Non-toxic”. For the same compound, the result in series [3] and in series [4] was Active. In addition, the IC50 in series [1] was 14.1 µM.

As to `Cc1cccc(C)c1NC(=O)Nc1ccc(CC(=O)O)cc1`, the IC50 in series [1] is over 1000 µM.

Regarding `Cc1cccc(C)c1NC(=O)Nc1ccc(CC(=O)Nc2ccc(OCC(=O)O)c(CCC(=O)NCCCCCCCCCCCCN)c2)cc1`, in series [5], the outcome was Active. For the same compound, the IC50 in series [1] is 123 µM.

The values are drawn from ChEMBL document CHEMBL1933001, “LDV peptidomimetics equipped with biotinylated spacer-arms: synthesis and biological evaluation on CCRF-CEM cell line” (Bioorg Med Chem Lett, 2012).
